Laboratory results taken from ChEMBL document CHEMBL1153856, “Synthesis and spectral characterization of a new class of N-(N-methylpiperazinoacetyl)-2,6-diarylpiperidin-4-ones: antimicrobial, analgesic and antipyretic studies” (2009).
Values after ≈ are worked out from the molar mass of the structure shown.

Columns and labels:
Assay type in all cases: functional
Rattus norvegicus [1] = assay: Antipyretic activity against brewer's yeast-induced hyperthermia in Wistar rat assessed as change in rectal temperature at 60 mg/kg, po after 60 mins
In short: (§1)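 Wistar rats of both sexes, 200–250 g, received brewer's yeast in normal saline sc. Rectal temperature was taken with a digital thermometer (precision 0.1 °C). At 18 h, rats whose temperature had risen 0.3–0.5 °C were selected. Test compounds (30 or 60 mg/kg) or indomethacin (5 mg/kg) were given orally in 1% CMC; controls received vehicle only. Temperature was measured at 30, 60, 90, 120 and 150 min, mean ± SEM.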

Mus musculus [2] = assay: Analgesic activity in albino mouse assessed as inhibition of acetic acid-induced writhing response at 30 mg/kg, po administered 1 hr prior to acetic acid challenge relative to control
In short: (§2)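 Albino mice of both sexes, 20–25 g, n = 6 per group. Doses of 30, 60 or 90 mg/kg were given orally as suspensions in 1% sodium CMC. 1 h later, 1% acetic acid in normal saline (10 mL/kg) was injected ip. Complete extension of either hind limb counted as a writhe. Counting started 5 min after injection and ran 30 min. Results are % inhibition = [1 − T/C] × 100 versus vehicle controls, mean ± SEM.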

Staphylococcus aureus = assay: Antimicrobial activity against Staphylococcus aureus after 24 hrs by twofold serial dilution method
In short: (§3)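 Twofold serial broth dilution in nutrient broth at pH 7.4 ± 0.2. Compound stocks were 1 mg/mL in DMSO, diluted 1:5 into seeded broth, then six serial dilutions. Inocula came from 24 h nutrient-agar cultures, final 10⁵ cfu/mL. Incubation was 37 ± 1 °C for 24 h, with growth and solvent controls. MIC was read visually; ciprofloxacin was the standard.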

Rattus norvegicus [3] = assay: Antipyretic activity against brewer's yeast-induced hyperthermia in Wistar rat assessed as change in rectal temperature at 30 mg/kg, po after 90 mins; in short: as §1
Rattus norvegicus [4] = assay: Antipyretic activity against brewer's yeast-induced hyperthermia in Wistar rat assessed as change in rectal temperature at 30 mg/kg, po after 30 mins; in short: as §1
Pseudomonas aeruginosa = assay: Antimicrobial activity against Pseudomonas aeruginosa after 24 hrs by twofold serial dilution method; in short: as §3
Rhizopus = assay: Antimicrobial activity against Rhizopus sp. after 72 to 96 hrs by twofold serial dilution method
In short: (§4)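 Twofold serial broth dilution in Sabouraud dextrose broth at pH 5.6. Spores came from 1–7-day Sabouraud agar slants, final inoculum 1.1–1.5 × 10² cfu/mL. Compound stocks were 1 mg/mL in DMSO, diluted 1:5 into seeded broth, then six serial dilutions. Incubation was 28 ± 1 °C for 72–96 h, with growth and solvent controls. MIC was read visually; amphotericin B was the standard.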

[5] = system: Salmonella enterica subsp. enterica serovar Typhi str. CT18; assay: Antimicrobial activity against Salmonella typhi after 24 hrs by twofold serial dilution method; in short: as §3
Aspergillus flavus = assay: Antimicrobial activity against Aspergillus flavus after 72 to 96 hrs by twofold serial dilution method; in short: as §4
Candida albicans = assay: Antimicrobial activity against Candida albicans after 72 to 96 hrs by twofold serial dilution method; in short: as §4
Rattus norvegicus [6] = assay: Antipyretic activity against brewer's yeast-induced hyperthermia in Wistar rat assessed as change in rectal temperature at 60 mg/kg, po after 30 mins; in short: as §1
Rattus norvegicus [7] = assay: Antipyretic activity against brewer's yeast-induced hyperthermia in Wistar rat assessed as change in rectal temperature at 60 mg/kg, po after 150 mins; in short: as §1
Aspergillus niger = assay: Antimicrobial activity against Aspergillus niger after 72 to 96 hrs by twofold serial dilution method; in short: as §4
Rattus norvegicus [8] = assay: Antipyretic activity against brewer's yeast-induced hyperthermia in Wistar rat assessed as change in rectal temperature at 30 mg/kg, po after 120 mins; in short: as §1
Klebsiella pneumoniae = assay: Antimicrobial activity against Klebsiella pneumoniae after 24 hrs by twofold serial dilution method; in short: as §3
Rattus norvegicus [9] = assay: Antipyretic activity against brewer's yeast-induced hyperthermia in Wistar rat assessed as change in rectal temperature at 60 mg/kg, po after 90 mins; in short: as §1
Rattus norvegicus [10] = assay: Antipyretic activity against brewer's yeast-induced hyperthermia in Wistar rat assessed as change in rectal temperature at 30 mg/kg, po after 60 mins; in short: as §1
Rattus norvegicus [11] = assay: Antipyretic activity against brewer's yeast-induced hyperthermia in Wistar rat assessed as change in rectal temperature at 30 mg/kg, po after 150 mins; in short: as §1
Rattus norvegicus [12] = assay: Antipyretic activity against brewer's yeast-induced hyperthermia in Wistar rat assessed as change in rectal temperature at 60 mg/kg, po after 120 mins; in short: as §1
Mus musculus [13] = assay: Analgesic activity in albino mouse assessed as inhibition of acetic acid-induced writhing response at 90 mg/kg, po administered 1 hr prior to acetic acid challenge relative to control; in short: as §2
Escherichia coli = assay: Antimicrobial activity against Escherichia coli after 24 hrs by twofold serial dilution method; in short: as §3
Mus musculus [14] = assay: Analgesic activity in albino mouse assessed as inhibition of acetic acid-induced writhing response at 60 mg/kg, po administered 1 hr prior to acetic acid challenge relative to control; in short: as §2

| SMILES | Activity (Rattus norvegicus [1]) [°C] | inhibition in vivo at 30 mg/kg (Mus musculus [2]) [%] | MIC (Staphylococcus aureus) [µg/mL] | Activity (Rattus norvegicus [3]) [°C] | Activity (Rattus norvegicus [4]) [°C] | MIC (Pseudomonas aeruginosa) [µg/mL] | MIC (Rhizopus) [µg/mL] | MIC [5] [µg/mL] | MIC (Aspergillus flavus) [µg/mL] | MIC (Candida albicans) [µg/mL] | Activity (Rattus norvegicus [6]) [°C] | Activity (Rattus norvegicus [7]) [°C] | MIC (Aspergillus niger) [µg/mL] | Activity (Rattus norvegicus [8]) [°C] | MIC (Klebsiella pneumoniae) [µg/mL] | Activity (Rattus norvegicus [9]) [°C] | Activity (Rattus norvegicus [10]) [°C] | inhibition in vivo at 90 mg/kg (Mus musculus [13]) [%] | MIC (Escherichia coli) [µg/mL] | inhibition in vivo at 60 mg/kg (Mus musculus [14]) [%] | other results |
| --- | --- | --- | --- | --- | --- | --- | --- | --- | --- | --- | --- | --- | --- | --- | --- | --- | --- | --- | --- | --- | --- |
| CCC1C(=O)CC(c2ccccc2)N(C(=O)CN2CCN(C)CC2)C1c1ccccc1 (configuration not stated) | 38.2 | 8 | 100 (≈ 238 µM) | 38.15 | 38.27 | 200 (≈ 477 µM) | > 200 | 100 (≈ 238 µM) | > 200 | 100 (≈ 238 µM) | 38.25 | 38.9 | 200 (≈ 477 µM) | 38.01 | 50 (≈ 119 µM) | 38.1 | 38.22 | 1.2 | > 200 | 4.5 | Activity (Rattus norvegicus [11]): 38.98 °C; Activity (Rattus norvegicus [12]): 38.95 °C |
| CC1C(=O)C(C)C(c2ccccc2)N(C(=O)CN2CCN(C)CC2)C1c1ccccc1 (configuration not stated) | 37.95 | 17.4 | 50 (≈ 119 µM) | 38.95 | 38.11 | 50 (≈ 119 µM) | 50 (≈ 119 µM) | 25 (≈ 59.6 µM) | 50 (≈ 119 µM) | 100 (≈ 238 µM) | 38.1 | 37.55 | 50 (≈ 119 µM) | 38.85 | 12.5 (≈ 29.8 µM) | 37.9 | 38 | 13.9 | 100 (≈ 238 µM) | 24.1 | Activity (Rattus norvegicus [11]): 38.7 °C; Activity (Rattus norvegicus [12]): 37.7 °C |
| CC1C(=O)CC(c2ccccc2)N(C(=O)CN2CCN(C)CC2)C1c1ccccc1 (configuration not stated) | 38.1 | 6.3 | > 200 | 38.1 | 38.25 | > 200 | > 200 | 200 (≈ 493 µM) | 100 (≈ 247 µM) | > 200 | 38.2 | 38.95 | 100 (≈ 247 µM) | 38.03 | 200 (≈ 493 µM) | 38.02 | 38.2 | 17.7 | 100 (≈ 247 µM) | 15.6 | Activity (Rattus norvegicus [11]): 38.01 °C; Activity (Rattus norvegicus [12]): 38.01 °C |
| O=C(O)c1cn(C2CC2)c2cc(N3CCNCC3)c(F)cc2c1=O [CIPROFLOXACIN] | – | – | – | – | – | – | – | 50 (≈ 151 µM) | – | – | – | – | – | – | 25 (≈ 75.4 µM) | – | – | – | 25 (≈ 75.4 µM) | – | – |
| CC1C(=O)CC(c2ccc(Cl)cc2)N(C(=O)CN2CCN(C)CC2)C1c1ccc(Cl)cc1 (configuration not stated) | 37.92 | 49.2 | 50 (≈ 105 µM) | 37.89 | 37.05 | 6.25 (≈ 13.2 µM) | 12.5 (≈ 26.3 µM) | 12.5 (≈ 26.3 µM) | 50 (≈ 105 µM) | 6.25 (≈ 13.2 µM) | 37.95 | 37.5 | 25 (≈ 52.7 µM) | 37.7 | 25 (≈ 52.7 µM) | 37.85 | 37.96 | 61.6 | 25 (≈ 52.7 µM) | 70.4 | Activity (Rattus norvegicus [11]): 37.65 °C; Activity (Rattus norvegicus [12]): 37.65 °C |
| COc1ccc(C2C(C)C(=O)C(C)C(c3ccc(OC)cc3)N2C(=O)CN2CCN(C)CC2)cc1 (configuration not stated) | 38.95 | 46.2 | 12.5 (≈ 26.1 µM) | 37.95 | 38.1 | 50 (≈ 104 µM) | 25 (≈ 52.1 µM) | 100 (≈ 208 µM) | 12.5 (≈ 26.1 µM) | 6.25 (≈ 13 µM) | 38.01 | 37.6 | 25 (≈ 52.1 µM) | 37.8 | 25 (≈ 52.1 µM) | 37.9 | 38.01 | 38.7 | 25 (≈ 52.1 µM) | 59.1 | Activity (Rattus norvegicus [11]): 37.7 °C; Activity (Rattus norvegicus [12]): 37.85 °C |
| C[C@@H]1[C@H](O)[C@@H](C)/C=C/C=C/C=C/C=C/C=C/C=C/C=C/[C@H](O[C@@H]2O[C@H](C)[C@@H](O)[C@H](N)[C@@H]2O)C[C@@H]2O[C@](O)(C[C@@H](O)C[C@@H](O)[C@H](O)CC[C@@H](O)C[C@@H](O)CC(=O)O[C@H]1C)C[C@H](O)[C@H]2C(=O)O [AMPHOTERICIN B] | – | – | – | – | – | – | 25 (≈ 27.1 µM) | – | 50 (≈ 54.1 µM) | 25 (≈ 27.1 µM) | – | – | 50 (≈ 54.1 µM) | – | – | – | – | – | – | – | – |
| COc1ccc(C2CC(=O)C(C)C(c3ccc(OC)cc3)N2C(=O)CN2CCN(C)CC2)cc1 (configuration not stated) | 37.7 | 48.2 | 100 (≈ 215 µM) | 37.6 | 37.9 | 50 (≈ 107 µM) | 50 (≈ 107 µM) | 200 (≈ 430 µM) | 50 (≈ 107 µM) | 25 (≈ 53.7 µM) | 37.85 | 37.01 | 100 (≈ 215 µM) | 37.5 | 100 (≈ 215 µM) | 37.5 | 37.8 | 48 | 50 (≈ 107 µM) | 70.3 | Activity (Rattus norvegicus [11]): 37.2 °C; Activity (Rattus norvegicus [12]): 37.3 °C |
| CC(=O)Oc1ccccc1C(=O)O [ASPIRIN] | – | 44.8 | – | – | – | – | – | – | – | – | – | – | – | – | – | – | – | 38.6 | – | 57.9 | – |
